Calls of active or inactive are those of the source. The rule behind the calls is not given here.
Assays:
L1210 [1] = test: Inhibition of protein synthesis in L1210 cells by the compound was determined the reduced incorporation of [4,5-3H]L-Leu into protein; type: functional, Mus musculus
How it was run: (§1)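 Cultured L1210 cells exposed to drug at 25, 50 or 100 µM. Label incorporation measured: [3H]dThd into DNA, [5-3H]Urd into RNA, [4,5-3H]L-Leu into protein. Values are percent inhibition of incorporation.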

Wild type T- cell line = test: Compound was tested for its cytotoxicity against wild type T- cell line; type: functional, cell-based; details: Homo sapiens
How it was run: (§2)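 Cells seeded at 1 × 10^5/mL in RPMI 1640 with 10% fetal calf serum, 2 mM L-glutamine and increasing drug concentrations. Cultured 3 days under 95% air/5% CO2. Viable cells counted microscopically after adding 0.1% erythrocin B, relative to drug-free cultures. Points are mean ± SEM, except the adenosine kinase-deficient mutant, which used duplicates.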

L1210 [2] = test: Effect of compound on macromolecular synthesis in L1210 cells in culture; 8.5-17uM; type: functional, cell-based; details: Mus musculus
B-cell = test: Compound was tested for its cytotoxicity against B- cell line (Wi-L2 B -lymphoblasts); type: functional, cell-based; details: Homo sapiens; how it was run: as §2
L1210 [3] = test: Inhibition of DNA synthesis in L1210 cells by the compound was determined the reduced incorporation of incorporation of [3H]dThd into DNA at concentration of 50 uM; type: functional; details: Mus musculus; how it was run: as §1
L1210 [4] = test: Compound was tested for its ability to inhibit the incorporation of [3H]dThd into DNA at concentration of 100 uM; type: functional; details: Mus musculus; how it was run: as §1
L1210 [5] = test: Inhibition of DNA synthesis in L1210 cells by the compound was determined the reduced incorporation of incorporation of [3H]dThd into DNA at concentration of 25 uM; type: functional; details: Mus musculus; how it was run: as §1
L1210 [6] = test: Inhibition of RNA synthesis in L1210 cells by the compound was determined the reduced incorporation of [5-3H]-Urd into RNA at the concentration of 100 uM; NI denotes no inhibition; type: functional, cell-based; details: Mus musculus; how it was run: as §1
[7] = Compound was tested for its cytotoxicity against MGL-8 B -lymphoblasts; type: functional, Homo sapiens; how it was run: as §2
T-cell = test: Compound was tested for its cytotoxicity against T- cell line; type: functional, cell-based; details: Homo sapiens; how it was run: as §2

Compound | Inhibition (L1210 [1]) | IC50 (Wild type T- cell line) | IC50 (L1210 [2]) | IC50 (B-cell) | inhibition at 50 µM (L1210 [3]) | inhibition at 100 µM (L1210 [4]) | inhibition at 25 µM (L1210 [5]) | inhibition (L1210 [6]) | IC50 [7] | IC50 (T-cell)
Nc1nc(O)c2ncn([C@@H]3O[C@H](CO)[C@@H](O)[C@@H]3F)c2n1 [F-ARAG] | 17% | ~200 nM | 8500 nM | ~750 nM | 62% | 76% | 12% | inactive | – | –
Nc1nc2c(ncn2[C@@H]2O[C@H](CO)[C@@H](O)[C@H]2O)c(=O)[nH]1 [GUANOSINE] | – | – | – | – | – | – | – | – | 7000 nM | 100 nM

— ChEMBL document CHEMBL1123373, “9-(2-Deoxy-2-fluoro-beta-D-arabinofuranosyl)guanine: a metabolically stable cytotoxic analogue of 2'-deoxyguanosine” (J Med Chem, 1986)
